Active and inactive are the calls of the source. No cut-off for these calls is given here.
What was measured:
[1] = test system: Plasmodium falciparum; experiment: Anti-parasitic activity against CQ-sensitive Plasmodium falciparum D10 assessed as growth inhibition by measuring increase in LDH release after 72 hrs by spectrophotometric method; type: functional; settings: D10, 72 h
Procedure, shortened: (§1)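 Asynchronous cultures (parasitemia 1–1.5%, 1% final hematocrit, human A+ RBCs) in RPMI 1640 with 1% AlbuMax, 0.01% hypoxanthine, 20 mM HEPES, 2 mM glutamine. Serial dilutions from DMSO stocks (final DMSO <1%). IC50 as mean ± SD of ≥3 experiments in duplicate.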

[2] = test system: Plasmodium falciparum; experiment: Anti-parasitic activity against CQ-resistant Plasmodium falciparum W2 assessed as growth inhibition by measuring increase in LDH release after 72 hrs by spectrophotometric method; type: functional; settings: W2, 72 h; procedure, shortened: as §1
[3] = Stability of the compound in RPMI 1640 medium at 1 uM up to 24 hrs by HPLC-MS/MS method; type: physicochemical
[4] = test system: HMEC-1; experiment: Antiproliferative activity against SV40 large T-antigen 38 immortalized HMEC1 cells after 72 hrs by MTT assay; type: cell-based; settings: Homo sapiens, HMEC-1, 72 h
Procedure, shortened: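 HMEC-1 cells (SV40 large T-antigen immortalized) grown in MCDB 131 with 10% fetal calf serum, 10 ng/mL EGF, 1 μg/mL hydrocortisone, 2 mM glutamine, penicillin/streptomycin, 20 mM Hepes. Treated with serial dilutions for 72 h; proliferation read by MTT. IC50 = dose inhibiting growth 50%; mean and SD of at least three experiments in duplicate.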

[5] = test system: Escherichia coli; experiment: Inhibition of Escherichia coli ClpB ATP hydrolysis activity at 1.5 uM after 15 mins by spectrophotometric method
Procedure, shortened: (§2)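 E. coli ClpB (concentration as monomer) assayed at 37 °C in 100 mM Tris/HCl pH 8, 1 mM DTT, 1 mM EDTA, 10 mM MgCl2. Reaction started by adding ClpB to buffer holding compound (DMSO stock diluted in buffer) and 4 mM ATP. Inorganic phosphate released from ATP quantified; matching DMSO amounts as controls.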

[6] = test system: Escherichia coli; experiment: Inhibition of Escherichia coli ClpB ATP hydrolysis activity at 1.5 uM preincubated for 21 mins followed by ATP addition by spectrophotometric method
Procedure, shortened: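 E. coli ClpB ATPase in 100 mM Tris/HCl pH 8, 1 mM DTT, 1 mM EDTA, 10 mM MgCl2, 37 °C. ClpB and compound (DMSO stock diluted in buffer) combined first; reaction started by adding ATP. ATP hydrolysis followed as inorganic phosphate generated; equivalent DMSO amounts served as controls.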

[7] = Selectivity index, ratio of IC50 for SV40 large T-antigen 38 immortalized HMEC1 cells to IC50 for CQ-resistant Plasmodium falciparum W2; type: toxicity; settings: human, read-out: Ratio IC50
[8] = Selectivity index, ratio of IC50 for SV40 large T-antigen 38 immortalized HMEC1 cells to IC50 for CQ-sensitive Plasmodium falciparum D10; type: toxicity; settings: human, read-out: Ratio IC50
[9] = Half-life in human liver microsomes at 1 uM in presence of NADPH by HPLC-MS/MS method; type: ADME, microsome
[10] = test system: Plasmodium falciparum; experiment: Antiparasitic activity against Plasmodium falciparum 3D7 infected in erythrocytes after 72 hrs by SYBR Green 1 dye-based assay; type: functional, cell-based; settings: 3D7, 72 h
[11] = test system: Escherichia coli; experiment: Inhibition of Escherichia coli ClpB ATP hydrolysis activity at 2 uM after 15 mins by spectrophotometric method; procedure, shortened: as §2
[12] = Inhibition of recombinant histidine-tagged Plasmodium falciparum choline kinase expressed in Escherichia coli using choline as substrate after 30 mins by HTRF method
[13] = test system: Escherichia coli; experiment: Inhibition of Escherichia coli ClpB ATP hydrolysis activity at 1.7 uM after 15 mins by spectrophotometric method; procedure, shortened: as §2

Compound | IC50 [1] [µM] | IC50 [2] [µM] | also measured
O=C(c1cc2ccccc2s1)N1CCOCC1 | > 15 | > 15 | –
CCc1c(C(=O)N2C[C@@H](C)O[C@@H](C)C2)sc2ccccc12 | 0.682 | 2.31 | –
CC1CN(C(=O)c2sc3ccccc3c2Cl)CC(C)O1 (stereo unspecified) | – | 0.26 | –
O=C(c1sc2ccccc2c1Cl)N1CCOCC1 | > 15 | > 15 | –
C[C@@H]1CN(C(=O)c2sc3ccccc3c2NCc2ccccc2)C[C@H](C)O1 | 2.62 | 9.77 | –
CC1CN(C(=O)c2sc3ccccc3c2Cl)CC(C)N1 (stereo unspecified) | 4.91 | 14.7 | –
C[C@@H]1CN(C(=O)c2cc3ccccc3s2)C[C@H](C)N1 | > 15 | > 15 | –
CC(=O)N1CCN(C(=O)c2cc3ccccc3s2)CC1 | 10.9 | 7.75 | –
O=C(Nc1ccncc1)c1sc2ccccc2c1Cl | > 15 | > 15 | Stability [3]: Stable
C[C@@H]1CN(C(=O)c2sc3ccccc3c2OCc2ccccc2)C[C@H](C)O1 | 0.038 | 0.142 | IC50 [4]: 73 µM; inhibition [5]: inactive; inhibition [6]: inactive; selectivity ratio [7]: 250 to 5000; selectivity ratio [8]: 250 to 5000; half-life at 1 µM [9]: 2.1 min
C[C@@H]1CN(C(=O)c2sc3ccccc3c2OCc2ccc(Cl)cc2)C[C@H](C)O1 | 0.186 | 0.728 | IC50 [4]: 48 µM; selectivity ratio [7]: 250 to 5000; selectivity ratio [8]: 250 to 5000
C[C@@H]1CN(C(=O)c2cc3ccccc3[nH]2)C[C@H](C)O1 | > 15 | > 15 | –
CC1CC(C)CN(C(=O)c2sc3ccccc3c2Cl)C1 (stereo unspecified) | 0.1 | 0.461 | IC50 [4]: 149 µM; selectivity ratio [7]: 250 to 5000; selectivity ratio [8]: 250 to 5000
C[C@@H]1CN(C(=O)c2nc3ccccc3s2)C[C@H](C)O1 | 9.79 | > 15 | –
C[C@@H]1CN(C(=O)c2sc3ccccc3c2Cl)C[C@H](C)O1 | 0.037 | 0.184 | Stability [3]: Stable; IC50 [4]: 195 µM; EC50 [10]: 0.3 µM; inhibition [11]: inactive; IC50 [12]: 6.3 µM; selectivity ratio [7]: 250 to 5000; selectivity ratio [8]: 250 to 5000; half-life at 1 µM [9]: 40 min
CN1CCN(C(=O)c2cc3ccccc3s2)CC1 | > 15 | > 15 | –
COc1c(C(=O)N2C[C@@H](C)O[C@@H](C)C2)sc2ccccc12 | 0.429 | 1.73 | –
CC1CN(C(=O)c2cc3ccccc3[nH]2)CC(C)N1 (stereo unspecified) | > 15 | > 15 | –
COc1ccc(COc2c(C(=O)N3C[C@@H](C)O[C@@H](C)C3)sc3ccccc23)cc1 | 0.146 | 0.877 | IC50 [4]: 83 µM; selectivity ratio [7]: 250 to 5000; selectivity ratio [8]: 250 to 5000

Compound | IC50 [1] [µM] | IC50 [2] [µM] | also measured
C[C@@H]1CN(C(=O)c2sc3ccccc3c2N)C[C@H](C)O1 | 8.76 | > 15 | –
Cc1ccc2c(Cl)c(C(=O)N3C[C@@H](C)O[C@@H](C)C3)sc2c1 | 0.086 | 0.596 | IC50 [4]: 201 µM; selectivity ratio [7]: 250 to 5000; selectivity ratio [8]: 250 to 5000
CCN(CC)C(=O)c1sc2ccccc2c1Cl | > 15 | > 15 | –
O=C(Nc1ccccn1)c1sc2ccccc2c1Cl | > 15 | > 15 | –
C[C@@H]1CN(C(=O)c2sc3cc(F)ccc3c2Cl)C[C@H](C)O1 | 0.074 | 0.455 | Stability [3]: Stable
C[C@@H]1CN(C(=O)c2sc3c(Cl)c(Cl)ccc3c2Cl)C[C@H](C)O1 | 2.22 | 7.44 | –
CCN(CC)CCCC(C)Nc1ccnc2cc(Cl)ccc12 (stereo unspecified) [CHLOROQUINE] | – | – | IC50 [4]: > 100 µM
C[C@@H]1CN(C(=O)c2sc3ccccc3c2Cl)C[C@@H](C)O1 | 0.645 | 2.69 | IC50 [4]: 154 µM; selectivity ratio [7]: 250 to 5000; selectivity ratio [8]: 250 to 5000
O=C(c1sc2ccccc2c1Cl)N1CCCCC1 | > 15 | > 15 | –
C[C@@H]1CN(C(=O)c2sc3cc(Cl)ccc3c2Cl)C[C@H](C)O1 | 0.407 | 2.09 | –
CC1CN(C(=O)c2cc3ccccc3o2)CC(C)N1 (stereo unspecified) | > 15 | > 15 | –
Cc1c(C(=O)N2C[C@@H](C)O[C@@H](C)C2)sc2ccccc12 | 0.226 | 0.753 | inhibition [13]: inactive; IC50 [4]: 142 µM; selectivity ratio [7]: 250 to 5000; selectivity ratio [8]: 250 to 5000; half-life at 1 µM [9]: 44 min
O=C(Nc1ccccc1)c1sc2ccccc2c1Cl | > 15 | > 15 | –
C[C@@H]1CN(C(=O)c2cc3ccccc3s2)C[C@H](C)O1 | 1.82 | 8.54 | –
O=C(NC12CC3CC(CC(C3)C1)C2)c1sc2ccccc2c1Cl | > 15 | > 15 | –
C[C@@H]1CN(C(=O)c2sc3ccccc3c2OCc2ccc(F)c(F)c2)C[C@H](C)O1 | 0.141 | 0.747 | IC50 [4]: 97 µM; selectivity ratio [7]: 250 to 5000; selectivity ratio [8]: 250 to 5000
C[C@@H]1CN(C(=O)c2sc3ccccc3c2O)C[C@H](C)O1 | > 15 | > 15 | –
C[C@@H]1CN(C(=O)c2cc3ccccc3o2)C[C@H](C)O1 | > 15 | > 15 | –
